Laboratory results as given in ChEMBL document CHEMBL4513216, “Probing the Open Global Health Chemical Diversity Library for Multistage-Active Starting Points for Next-Generation Antimalarials” (ACS Infect Dis, 2020).

Assay: Toxicity liver stage against HepG2, at 10uM
Assay type: cell-based
Set-up: test concentration 10 uM, cell line HepG2-A16-CD81EGFP
Conditions: human, HepG2-A16-CD81EGFP cells; read-out: INHIBITION
Outline: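 Uninfected HepG2-A16-CD81EGFP cells, 3 × 10^3 per well, 1536-well, plated on prespotted compound at 10 μM final, parasite-free screening media added to match infected plates; puromycin 10 μM positive, DMSO 0.5% negative; run in parallel with 48 h PbLuc assay at 37 °C, 5% CO2; viability by CellTiter-Glo luminescence, normalized to controls.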

Cc1csc(CN2C[C@H](NC(=O)C3CCOCC3)[C@@H](C(C)C)C2)n1 gave a cytotoxicity at 10 µM of 6.99%.
Work on Cc1ccc(NC2(C(=O)N3CCn4cncc4C3)CCCCC2)cc1C yielded a cytotoxicity at 10 µM of 8.47%.
Work on CCc1ccc2nc(NCCCN(CCO)CCO)cc(C)c2c1 yielded a cytotoxicity at 10 µM of -13.3%.
With CCN(C(C)=O)C1CCN(c2nccc(C3CCCC3)n2)C1 (stereo not given) the cytotoxicity at 10 µM was -5.35%.
Work on CCOCCNC(=O)C1CCC(=O)N(CCc2ccc(Cl)cc2)C1 (stereo not given) yielded a cytotoxicity at 10 µM of 8.61%.
Molecule CN(Cc1nc2ccccc2c(=O)[nH]1)C[C@@H]1CCCN2CCCC[C@H]12 has a cytotoxicity at 10 µM of -6.01%.
With NC1(C(=O)NCC2CCCN(Cc3ccccc3F)C2)CCCC1 (stereo not given) the cytotoxicity at 10 µM was -43.2%.
Molecule Cn1cccc1C(=O)N1CC[C@@]2(O)CCN(S(C)(=O)=O)C[C@H]2C1 has a cytotoxicity at 10 µM of -10.7%.
CC(C)c1nc(CNC(=O)c2ccc(C(C)N3CCCCC3)o2)cs1 (stereo not given) showed a cytotoxicity at 10 µM of -9.93%.
In the case of CCCn1cnc(NC(=O)NCC2CCS(=O)(=O)C2)n1 (stereo not given), the cytotoxicity at 10 µM is reported as 10.3%.
For CN(C)c1nc(NCCc2ccnn2C)ncc1F, the cytotoxicity at 10 µM was -9.83%.
Cc1cc(C)c2c(NCCC3(O)CCCC3)ncnc2n1 showed a cytotoxicity at 10 µM of -4.44%.
Molecule OCC1(O)CCN(Cc2ccc(C3CCCCO3)o2)CC1 (stereo not given) has a cytotoxicity at 10 µM of -5.95%.
CN1CCN(Cc2noc(CC3CCc4ccccc43)n2)CC1 (stereo not given) gave a cytotoxicity at 10 µM of -20.1%.
CC(C)c1cc(N[C@@H](CO)C(N)=O)n2nccc2n1 gave a cytotoxicity at 10 µM of -1.28%.
With CCc1ccccc1OCCN(C)C(=O)CCN1CCCO1 the cytotoxicity at 10 µM was -43%.
Cc1cccc(C(C(=O)N(C)CCc2cn[nH]c2)N(C)C)c1 (stereo not given) showed a cytotoxicity at 10 µM of -8.06%.
Work on CCNc1ncc(C(=O)N2CCOC(CCCc3ccccc3)C2)cn1 (stereo not given) yielded a cytotoxicity at 10 µM of 79.2%.
With O=C1NCC2(CCCN(C(=O)c3ccc4c(c3)OCCO4)CC2)O1 (stereo not given) the cytotoxicity at 10 µM was -9.35%.
In the case of Cc1ccc(F)c(NC(=O)CCC(=O)N(C)Cc2cc(C3CC3)[nH]n2)c1, the cytotoxicity at 10 µM is reported as 7.28%.
CC(C)CN1C(=O)CC[C@H]2CN(Cc3ncc[nH]3)CC[C@H]21 showed a cytotoxicity at 10 µM of -3.25%.
Work on CN(C)C(C(=O)N1CCN(C(=O)c2ccc[nH]2)CC1)c1ccc(F)cc1 (stereo not given) yielded a cytotoxicity at 10 µM of -5.19%.
Molecule COc1ccccc1OC1(C(=O)O)CCN(c2cnccn2)CC1 has a cytotoxicity at 10 µM of -27.5%.
For CCn1nc(C)cc1C(=O)NCc1cccnc1N(C)C, the cytotoxicity at 10 µM was -5.54%.
In the case of Cc1ccc2c(c1)cc(CN1CC[C@](C)(O)[C@H](C)C1)n2C, the cytotoxicity at 10 µM is reported as 0.379%.
Cc1cccnc1CC(C)NC1Cc2ccccc2C1 (stereo not given) gave a cytotoxicity at 10 µM of 4.69%.
In the case of CCCN1CCCC1c1ccc(C(=O)N2CCOCC2)s1 (stereo not given), the cytotoxicity at 10 µM is reported as -146%.
Molecule Cn1cc(N)c(-c2nnc3n2CCCC3)n1 has a cytotoxicity at 10 µM of -6.83%.
CCC(=O)N1CCCC1c1nccnc1Nc1ncccn1 (stereo not given) showed a cytotoxicity at 10 µM of 3.58%.
CCc1nc(C2CCCN(C(=O)c3ccccc3Cl)C2)no1 (stereo not given) gave a cytotoxicity at 10 µM of -5.43%.
For CCn1ncc2c1CCCC2NCc1ccc(OC)cc1OC (stereo not given), the cytotoxicity at 10 µM was -2.06%.
For Cc1nccn1C1CCCN(C(=O)c2cc3c(F)cccc3[nH]2)C1 (stereo not given), the cytotoxicity at 10 µM was 5.32%.
Molecule COCc1nc(CN(CC(N)=O)C(C)C)cs1 has a cytotoxicity at 10 µM of -8.39%.
O=C(CN1CCCC(Cn2cncn2)C1)NCCc1cccs1 (stereo not given) gave a cytotoxicity at 10 µM of -17.6%.
For CCc1nc(CN2CCN(CC(O)c3ccccc3)CC2)no1 (stereo not given), the cytotoxicity at 10 µM was -15.3%.
Work on Cc1csc(N2CCN(CC(=O)Nc3c(C)n[nH]c3C)CC2C)n1 (stereo not given) yielded a cytotoxicity at 10 µM of -14.4%.
In the case of CC(C)c1nnc2n1CCN(C(=O)c1ccnc(N(C)C)c1)C2, the cytotoxicity at 10 µM is reported as 3.06%.
Molecule Cc1ncccc1CNCC1CCN(CC(O)c2ccccc2)CC1 (stereo not given) has a cytotoxicity at 10 µM of -6.76%.
Molecule Cc1ccc(=O)n(CC2(O)CCN(Cc3cc(C)c(O)c(C)c3)CC2)n1 has a cytotoxicity at 10 µM of 1.7%.
In the case of Cn1cc(CNC2CCc3c(ccc(=O)n3Cc3ccncc3)C2)cn1 (stereo not given), the cytotoxicity at 10 µM is reported as -102%.
In the case of Cc1c(Br)cccc1C(=O)NCC1CCCNC1 (stereo not given), the cytotoxicity at 10 µM is reported as 19.8%.
With COCC1CC2(CCN(C(=O)c3cnc4ccccc4c3)CC2)CO1 (stereo not given) the cytotoxicity at 10 µM was -142%.
For CCc1ccc(CN2C[C@H](OC)[C@H]3COC[C@H]32)o1, the cytotoxicity at 10 µM was 5.22%.
In the case of O=C(c1cocn1)N1C[C@H]2CCC[C@@]2(COc2ccccn2)C1, the cytotoxicity at 10 µM is reported as -0.798%.
For CCN1CCCC12CCN(Cc1cccnc1OC)CC2, the cytotoxicity at 10 µM was 13.4%.
In the case of Cc1nc(CN2C[C@@H]3CN(C(=O)C4CC4)C[C@@H]3C2=O)cs1, the cytotoxicity at 10 µM is reported as 4.19%.
For COc1cccc(CNC(Cc2cccs2)c2nc(C)c(C)s2)c1OC (stereo not given), the cytotoxicity at 10 µM was -12.9%.
Work on COc1ccc(S(=O)(=O)N2CCN(C)c3ncccc3C2)cc1 yielded a cytotoxicity at 10 µM of -110%.
Cc1nc(CN2CCO[C@@H]3CN(Cc4ccccn4)CC[C@@H]3C2)cs1 showed a cytotoxicity at 10 µM of 7.02%.
For O=C(NC1CC1)[C@H]1C[C@H]2OCC[C@H]2N(Cc2cccnc2)C1, the cytotoxicity at 10 µM was 0.698%.
Cc1ccc2c(c1)C(NC1CC1)CC21CCNCC1 (stereo not given) showed a cytotoxicity at 10 µM of -98%.
Work on O=C1COC2(CCN(c3cccc(F)c3)CC2)CN1Cc1ccccn1 yielded a cytotoxicity at 10 µM of -2.94%.
In the case of Cn1cccc1C(=O)N1C[C@@H](OCc2ccncc2)[C@@H]2OCCC[C@@H]21, the cytotoxicity at 10 µM is reported as 2.32%.
With N#Cc1cccc(N2CCCC3(C2)CN(c2ncccn2)CCO3)n1 (stereo not given) the cytotoxicity at 10 µM was 17.8%.
Cc1cccc(S(=O)(=O)N2C[C@@H]3C[C@H](C(=O)N(C)C)[C@H](C2)O3)c1 showed a cytotoxicity at 10 µM of -5.18%.
